Reference: ChEMBL document CHEMBL4196201, “Discovery of N-(4-{[5-Fluoro-7-(2-methoxyethoxy)quinazolin-4-yl]amino}phenyl)-2-[4-(propan-2-yl)-1 H-1,2,3-triazol-1-yl]acetamide (AZD3229), a Potent Pan-KIT Mutant Inhibitor for the Treatment of Gastrointestinal Stromal Tumors” (J Med Chem, 2018)

Assays:
[1] = Cytotoxicity in mouse parental BA/F3 cells incubated for 72 hrs by MTS assay; format: cell-based, BaF3
[2] = target: Platelet-derived growth factor receptor beta (Homo sapiens) (UniProt P09619); experiment: Inhibition of TEL-fused PDGFRbeta (unknown origin) transfected in mouse BA/F3 cells assessed as inhibition of cell growth incubated for 72 hrs by MTS assay; format: cell-based
BaF3 [3] = experiment: Antitumor activity against mouse BA/F3 cells expressing Kit exon 11 deletion (557 to 558 residues) and V654 mutant (unknown origin) allografted in CB17 SCID mouse assessed as inhibition of tumor growth at 80 mg/kg, po qd measured on last day of dosing; format: functional; settings: read-out: TGI
In short: (§1)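 Ba/F3 cells bearing the KIT exon 11 del/D816H or exon 11 del/V654A mutation were grown as allografts in mice. Compounds were given p.o. once (QD) or twice daily (BD), and vehicle was given BD p.o. Tumor growth inhibition and regression (%) were taken on the last day of dosing. p-values were calculated relative to vehicle.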

BaF3 [4] = experiment: Antitumor activity against mouse BA/F3 cells expressing Kit exon 11 deletion (557 to 558 residues) and V654 mutant (unknown origin) allografted in CB17 SCID mouse assessed as tumor regression at 80 mg/kg, po qd measured on last day of dosing; format: functional; in short: as §1
[5] = system: Mast/stem cell growth factor receptor Kit (Homo sapiens), P10721 [UNDEFINED MUTATION]
[6] = target: Mast/stem cell growth factor receptor Kit (Homo sapiens) (UniProt P10721)
[7] = target: Mast/stem cell growth factor receptor Kit (Homo sapiens) (UniProt P10721); remark: listed apart in the source
[8] = system: Mast/stem cell growth factor receptor Kit (Homo sapiens), P10721 [UNDEFINED MUTATION]; remark: listed apart in the source
[9] = system: Mast/stem cell growth factor receptor Kit (Homo sapiens), P10721 [UNDEFINED MUTATION]; remark: listed apart in the source
[10] = system: Mast/stem cell growth factor receptor Kit (Homo sapiens), P10721 [UNDEFINED MUTATION]; remark: listed apart in the source
[11] = system: Mast/stem cell growth factor receptor Kit (Homo sapiens), P10721 [V560D,D816H]
[12] = target: Platelet-derived growth factor receptor alpha (Homo sapiens) (UniProt P16234)
[13] = system: Platelet-derived growth factor receptor alpha (Homo sapiens), P16234 [V561D,D842V]
BaF3 [14] = experiment: Antitumor activity against mouse BA/F3 cells expressing Kit exon 11 deletion (557 to 558 residues) and D816H mutant (unknown origin) allografted in CB17 SCID mouse assessed as inhibition of tumor growth at 300 mg/kg, po qd measured on last day of dosing; format: functional; settings: read-out: TGI; in short: as §1
BaF3 [15] = experiment: Antitumor activity against mouse BA/F3 cells expressing Kit exon 11 deletion (557 to 558 residues) and V654 mutant (unknown origin) allografted in CB17 SCID mouse assessed as inhibition of tumor growth at 300 mg/kg, po qd measured on last day of dosing; format: functional; settings: read-out: TGI; in short: as §1
BaF3 [16] = experiment: Antitumor activity against mouse BA/F3 cells expressing Kit exon 11 deletion (557 to 558 residues) and D816H mutant (unknown origin) allografted in CB17 SCID mouse assessed as tumor regression at 300 mg/kg, po qd measured on last day of dosing; format: functional; in short: as §1
BaF3 [17] = experiment: Antitumor activity against mouse BA/F3 cells expressing Kit exon 11 deletion (557 to 558 residues) and V654 mutant (unknown origin) allografted in CB17 SCID mouse assessed as tumor regression at 300 mg/kg, po qd measured on last day of dosing; format: functional; in short: as §1
[18] = target: Mast/stem cell growth factor receptor Kit (Homo sapiens) (UniProt P10721); remark: listed apart in the source
[19] = target: Mast/stem cell growth factor receptor Kit (Homo sapiens) (UniProt P10721); remark: listed apart in the source
[20] = system: Mast/stem cell growth factor receptor Kit (Homo sapiens), P10721 [UNDEFINED MUTATION]; remark: listed apart in the source
[21] = system: Mast/stem cell growth factor receptor Kit (Homo sapiens), P10721 [V560D]
Sequence of Mast/stem cell growth factor receptor Kit (Homo sapiens), P10721 [V560D] (P10721 whole entry V560D): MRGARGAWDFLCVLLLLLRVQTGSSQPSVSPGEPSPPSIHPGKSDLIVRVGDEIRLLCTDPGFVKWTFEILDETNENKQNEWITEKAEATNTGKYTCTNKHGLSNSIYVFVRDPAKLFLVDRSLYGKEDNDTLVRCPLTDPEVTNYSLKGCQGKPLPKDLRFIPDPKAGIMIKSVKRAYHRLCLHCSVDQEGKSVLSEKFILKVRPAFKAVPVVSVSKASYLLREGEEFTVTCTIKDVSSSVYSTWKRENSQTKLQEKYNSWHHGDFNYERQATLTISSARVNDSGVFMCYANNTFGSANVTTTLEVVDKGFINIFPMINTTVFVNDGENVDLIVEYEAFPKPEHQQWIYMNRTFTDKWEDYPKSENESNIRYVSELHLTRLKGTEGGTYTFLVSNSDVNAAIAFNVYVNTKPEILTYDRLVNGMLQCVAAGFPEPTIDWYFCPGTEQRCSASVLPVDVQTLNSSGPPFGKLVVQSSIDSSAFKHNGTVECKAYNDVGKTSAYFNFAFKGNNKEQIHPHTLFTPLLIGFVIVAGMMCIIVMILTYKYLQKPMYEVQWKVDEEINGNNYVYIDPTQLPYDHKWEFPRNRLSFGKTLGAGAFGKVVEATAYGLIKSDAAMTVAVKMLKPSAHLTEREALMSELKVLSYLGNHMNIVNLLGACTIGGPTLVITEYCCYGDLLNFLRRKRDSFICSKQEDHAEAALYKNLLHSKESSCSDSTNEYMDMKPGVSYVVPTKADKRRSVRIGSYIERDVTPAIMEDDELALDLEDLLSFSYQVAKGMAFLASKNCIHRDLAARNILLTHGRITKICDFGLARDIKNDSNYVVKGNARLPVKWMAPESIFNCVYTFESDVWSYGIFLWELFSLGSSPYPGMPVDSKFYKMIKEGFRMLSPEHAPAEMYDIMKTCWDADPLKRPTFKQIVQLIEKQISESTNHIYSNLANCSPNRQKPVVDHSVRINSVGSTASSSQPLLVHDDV

Sequence of Mast/stem cell growth factor receptor Kit (Homo sapiens), P10721 [UNDEFINED MUTATION] (P10721 whole entry, looked up, stated change not applied): as the sequence (P10721 whole entry V560D) above, with D560V counted along it
Sequence of Mast/stem cell growth factor receptor Kit (Homo sapiens) (P10721 whole entry): as the sequence (P10721 whole entry V560D) above, with D560V counted along it
Sequence of Platelet-derived growth factor receptor alpha (Homo sapiens), P16234 [V561D,D842V] (P16234 whole entry V561D/D842V, the tested form may be a part): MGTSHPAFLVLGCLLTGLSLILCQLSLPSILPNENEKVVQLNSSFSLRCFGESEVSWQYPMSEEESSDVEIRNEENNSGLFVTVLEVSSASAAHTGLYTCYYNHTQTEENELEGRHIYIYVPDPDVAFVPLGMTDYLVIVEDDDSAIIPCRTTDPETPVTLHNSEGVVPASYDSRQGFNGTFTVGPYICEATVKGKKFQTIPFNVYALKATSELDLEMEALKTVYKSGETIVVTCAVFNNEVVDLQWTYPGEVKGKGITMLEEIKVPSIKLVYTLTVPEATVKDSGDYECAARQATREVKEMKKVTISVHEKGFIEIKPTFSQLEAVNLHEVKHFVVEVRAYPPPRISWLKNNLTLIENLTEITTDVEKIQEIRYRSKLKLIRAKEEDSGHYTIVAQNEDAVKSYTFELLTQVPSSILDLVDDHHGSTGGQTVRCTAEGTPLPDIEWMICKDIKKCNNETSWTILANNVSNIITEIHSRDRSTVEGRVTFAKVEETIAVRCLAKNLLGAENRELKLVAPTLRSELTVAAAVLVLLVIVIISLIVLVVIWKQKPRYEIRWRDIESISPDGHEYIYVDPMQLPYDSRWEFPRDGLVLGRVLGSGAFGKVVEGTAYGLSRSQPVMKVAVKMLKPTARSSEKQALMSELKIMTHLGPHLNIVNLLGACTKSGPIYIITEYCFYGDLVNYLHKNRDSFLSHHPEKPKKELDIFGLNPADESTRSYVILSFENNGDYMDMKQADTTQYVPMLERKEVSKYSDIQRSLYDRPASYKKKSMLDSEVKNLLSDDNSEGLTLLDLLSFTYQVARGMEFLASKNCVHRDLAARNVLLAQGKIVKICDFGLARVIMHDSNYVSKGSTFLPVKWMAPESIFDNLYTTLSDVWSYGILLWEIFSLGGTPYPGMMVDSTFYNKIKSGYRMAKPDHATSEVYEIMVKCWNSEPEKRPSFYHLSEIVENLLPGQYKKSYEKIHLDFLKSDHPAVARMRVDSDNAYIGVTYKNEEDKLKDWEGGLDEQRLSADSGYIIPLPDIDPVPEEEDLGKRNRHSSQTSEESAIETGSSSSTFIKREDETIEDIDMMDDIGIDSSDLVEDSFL
Sequence of Platelet-derived growth factor receptor beta (Homo sapiens) (P09619 whole entry, the tested form may be a part): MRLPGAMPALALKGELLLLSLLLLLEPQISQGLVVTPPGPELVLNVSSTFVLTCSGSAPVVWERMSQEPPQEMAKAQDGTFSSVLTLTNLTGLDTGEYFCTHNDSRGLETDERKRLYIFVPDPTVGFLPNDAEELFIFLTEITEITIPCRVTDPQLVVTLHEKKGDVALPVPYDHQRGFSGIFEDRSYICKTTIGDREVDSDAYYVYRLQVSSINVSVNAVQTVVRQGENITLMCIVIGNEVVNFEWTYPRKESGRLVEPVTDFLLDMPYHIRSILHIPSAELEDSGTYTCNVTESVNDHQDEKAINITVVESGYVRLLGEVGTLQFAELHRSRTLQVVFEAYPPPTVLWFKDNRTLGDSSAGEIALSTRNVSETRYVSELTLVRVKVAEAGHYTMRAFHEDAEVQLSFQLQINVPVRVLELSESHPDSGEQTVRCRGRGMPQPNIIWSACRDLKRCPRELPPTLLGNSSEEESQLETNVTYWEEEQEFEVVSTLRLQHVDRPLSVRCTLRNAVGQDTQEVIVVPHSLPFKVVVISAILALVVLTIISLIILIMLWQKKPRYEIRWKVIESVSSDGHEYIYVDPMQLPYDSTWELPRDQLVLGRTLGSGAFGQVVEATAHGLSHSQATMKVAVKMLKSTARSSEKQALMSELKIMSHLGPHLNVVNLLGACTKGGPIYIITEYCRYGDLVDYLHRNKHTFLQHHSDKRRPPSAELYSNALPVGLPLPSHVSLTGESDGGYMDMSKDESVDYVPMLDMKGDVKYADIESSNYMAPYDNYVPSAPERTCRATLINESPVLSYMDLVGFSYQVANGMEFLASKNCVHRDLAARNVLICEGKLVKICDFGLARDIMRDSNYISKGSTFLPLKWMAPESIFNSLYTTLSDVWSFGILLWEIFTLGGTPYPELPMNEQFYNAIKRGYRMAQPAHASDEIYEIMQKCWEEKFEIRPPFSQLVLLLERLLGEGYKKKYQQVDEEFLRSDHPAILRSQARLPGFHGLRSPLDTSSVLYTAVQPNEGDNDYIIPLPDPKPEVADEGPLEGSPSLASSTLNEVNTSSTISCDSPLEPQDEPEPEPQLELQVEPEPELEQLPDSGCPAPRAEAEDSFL
Sequence of Mast/stem cell growth factor receptor Kit (Homo sapiens), P10721 [V560D,D816H] (P10721 whole entry V560D/D816H): as the sequence (P10721 whole entry V560D) above, with D816H counted along it
Sequence of Platelet-derived growth factor receptor alpha (Homo sapiens) (P16234 whole entry): as the sequence (P16234 whole entry V561D/D842V, the tested form may be a part) above, with D561V, V842D counted along it

GI50 [2] [nM]	GI50 [5] [nM]	GI50 [6] [nM]	GI50 [7] [nM]	GI50 [8] [nM]	GI50 [9] [nM]	GI50 [11] [nM]	GI50 [13] [nM]	SMILES	GI50 at 72 h [1] [nM]	also measured
114	398 to 400	12	4	214	782	696	631	CCN(CC)CCNC(=O)c1c(C)[nH]c(/C=C2\C(=O)Nc3ccc(F)cc32)c1C [SUNITINIB]	4790	inhibition in vivo at 80 mg/kg (BaF3 [3]): > 100%; Activity (BaF3 [4]): 87%; GI50 [10]: 271 nM; GI50 [12]: 30 nM
102	535 to 537	3950	17	216	669	1190	567	Cc1ccc(NC(=O)c2ccc(CN3CCN(C)CC3)cc2)cc1Nc1nccc(-c2cccnc2)n1 [IMATINIB]	> 10000	inhibition in vivo at 300 mg/kg (BaF3 [14]): 43%; inhibition in vivo at 300 mg/kg (BaF3 [15]): 34%; Activity (BaF3 [16]): 0%; Activity (BaF3 [17]): 0%; GI50 [18]: 192 nM; GI50 [19]: 2750 nM; GI50 [20]: 312 nM; GI50 [21]: 70 nM
